Measurements as given in the EternaBench riboswitch data.

System: MS2 coat protein
Assay: apparent Kd, MS2 coat protein; higher = weaker binding; RNA-MaP array; FMN 200 µM where present
How it was run: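 Binding was read on Illumina sequencing-chip clusters where stalled E. coli RNA polymerase had transcribed each design. A titration of SNAP-549-labelled MS2 coat protein began at 0.7 or 1.5 nM and doubled to 3 µM, once without ligand and once with constant ligand, in 100 mM Tris-HCl pH 7.5, 80 mM KCl, 4 mM MgCl2, BSA, DTT, yeast tRNA and Tween-20. The apparent Kd is the median of filtered per-cluster binding-curve fits, based on green signal normalised to red-channel RNA signal and control-cluster median Fmax.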

[1] = designed as: ON switch for flavin mononucleotide, no ligand
[2] = ligand present: flavin mononucleotide, designed as: ON switch for flavin mononucleotide
[3] = designed as: OFF switch for flavin mononucleotide, no ligand
[4] = ligand present: flavin mononucleotide, designed as: OFF switch for flavin mononucleotide

Sequence | apparent Kd [1] | apparent Kd [2] | apparent Kd [3] | apparent Kd [4]
AACAUACAUGAGGAUCACCCAUGUUCCGGCAGGACAGGAUAUACAUCGAAAGUGUUAUAAGUAGAAGGGUCAUAAA | 77.8 nM | 71.2 nM |  | 
AACAUGAGGAUCACCCAUGUCCCACCAGAAGGCUGGCGGUGGUGGUAAAGGCCACGACAAAUAACAGAGGAUAUGGUGAAUGCA | 84.6 nM | 18.8 nM |  | 
AACAUGUCAGGAUAUGACUAAGGUGCUCGGUUGAGCCCUUAUCAGAAGGGACAUGAGGAUCACCCAUGUUCCGA |  |  | 17.8 nM | 21.1 nM
AACAUGUGAGGAUAUUGAUUGGAGACGUGGAGACCGCUAAUUAAGAAGGUACAUGAGGAUCACCCAUGUCCCAU |  |  | 215 nM | 231 nM
AACCGACAUGAGGAUCACCCAUGUCAGGAUAUGGACUGACACCGAAAGGGUGGCGGAACCAGAAGGGACUGGGC |  |  | 36.3 nM | 96.5 nM
AACCGCGACCGGCCUGGCACGUCGAGAAGGGUACGUGACCUGCUUUACAUGAGGAUCACCCAUGUACAGGAUAUCGAAUAGCCG |  |  | 5.97 nM | 8.4 nM
AACCUAAAACAGAAGGCCAGCUACAUGAGGAUCACCCAUGUCGAAUCAUGGAGGAUAUGUUGUAAUUUACUCGCAGAUGAGUGC |  | 5.92 nM |  | 
AACCUGGUAAAUAAACUCAAUUACAUGAGGAUCACCCAUGUAUAGGAUAUGCAGUGGAAUACACUGCAGAAGGAUACAUCCAGG |  |  | 18 nM | 60.9 nM
AACGACUUAGGAUAUACAUGAGGAUCACCCAUGUUCAAAUCGUGGGUCAGGUGAGAAGGUAGAAGGAAGUCACU |  |  | 33.6 nM | 93.7 nM
AACGAGCAGUAGAAGGCGUGUCUACGGACAUGAGGAUCACCCAUGUUGUGACUCCGAAAGGAGCGCGAGGAUAUACUGCUCAAA | 10.3 nM | 6.57 nM |  | 
AACGAUCUAGGAUAUACAUGAGGAUCACCCAUGUAAGAGCCCAAACCAGGCUCCCUCUGUAGAAGGAGGUCAAA |  |  |  | 50.9 nM
AACGCAUGUGGAGGAUAUGCAGUUAACAUAAGCGCAGAAGGCCACAUGAGGAUCACCCAUGUCCGGCAUUAGCCGAUGUUGAUC |  |  | 509 nM | 114 nM
AACUAGUGAGGAUAUACAUGAGGAUCACCCAUGUACGUCGUGGGUAGAAAACAAGUCAGUAGAAGGUGCUAGAC |  |  | 157 nM | 248 nM
AACUUCCCGUCAGGAUAUCGCCGUAGGUCCUCGGGUCUCGCCGUCAUACAUGAGGAUCACCCAUGUGAGAAGGGACGGGAUUCA |  |  | 21.8 nM | 117 nM
AAGAAAGAGCGAGGAUAUGCGAUAAAAUAAUAAGCAGAAGGUGCAUAACAUGAGGAUCACCCAUGUUGUUGUCAUGUCAAGAUU |  |  | 14.2 nM | 18.2 nM
AAGAAGAACGCAGGAUAUCUCACCCAUGUAAGAAGAGAAGGGCGACAUGAGGAUCACCCAUGUCAACAUGAGGAUCACCCAUGU |  |  | 59.6 nM | 88.9 nM
AAGAAGUCAGGAUAUCCAUGGCGGCACUUGCGUGGUGGCGUGGAGAAGGGACAUGAGGAUCACCCAUGUAAAGU |  |  | 49 nM | 44.6 nM
AAGAAGUCAGGAUAUGCAUGGCGGGACUUGCGUCGUGGCGUGCAGAAGGGACAUGAGGAUCACCCAUGUAAAGA |  |  | 49.4 nM | 41.7 nM
AAGAAGUCAGGAUAUGCAUGGCGGGACUUGCGUCGUGGCGUGCAGAAGGGACAUGAGGAUCACCCAUGUAAAGG |  |  | 151 nM | 180 nM
AAGAAGUCAGGAUAUGCAUGGCGGGACUUGCGUCGUGGCGUGCAGAAGGGACAUGAGGAUCACCCAUGUGGAGU |  |  | 155 nM | 241 nM
AAGAAGUGAGGAUAUGCUGCUCGUCACUUGCGUGAUGAGUAGCAGAAGGCACAUGAGGAUCACCCAUGUGGAAG |  |  | 33.9 nM | 47.8 nM
AAGAAGUGAGGAUAUGGCCGGGUCCCUGGGUUUGGACCCGGCCAGAAGGCACAUGAGGAUCACCCAUGUAAGAA |  |  | 24 nM | 46.3 nM

Sequence | apparent Kd [1] | apparent Kd [2] | apparent Kd [3] | apparent Kd [4]
AAGAAGUUAGGAUAUGCUGCUCGUCACAAAAGUGAUGAGUAGCAGAAGGAACAUGAGGAUCACCCAUGUAAAGA |  |  | 32.3 nM | 22.9 nM
AAGAAUAGAAAGAUUAAUAUGAAUACAUGAGGAUCACCCAUGUAGGAUAUCGACGUCAAUGACGUCGAGAAGGACAAAAUAAAU |  |  | 9.44 nM | 9.55 nM
AAGAAUAGAAAGAUUAAUAUGAAUACAUGAGGAUCACCCAUGUAGGAUAUGCAGCUGAAUCAGCUGCAGAAGGACAAAAUAAAU |  |  | 9.15 nM | 9.08 nM
AAGACAUGAGGAUCACCCAUGUAAAGACCGGUCGAUCAAGGUGAGGAUAUACAAUAAUUGAUAGGGUAGAAGGCACUGGGUUGA | 286 nM | 148 nM |  | 
AAGAGGUGAGGAUAUCGAAGAAGAAGAAGAAGAAGAAGAAACGAGAAGGCACAUGAGGAUCACCCAUGUAAGAA |  |  | 22.5 nM | 19.9 nM
AAGAGUGCAGGAUAUACUUGGUAGGGUAAGAUGAGUGAGUGACAUGAGGAUCACCCAUGUAGAAGGGCAGAGAG |  |  | 121 nM | 132 nM
AAGAUACUUACAGGAUAUAGGGCAUAGGGUGCCCUAGAAGGGUGAACAUGAGGAUCACCCAUGUAUGUAUCAGAUUAGAAGGCA | 53.3 nM | 41.8 nM |  | 
AAGCGCGUAGGAUAUACAUGAGGAUCACCCAUGUGAGGAGGGAGUUGGAGGUGUGGAAGUAGAAGGACGGAGUG |  |  | 48.1 nM | 37.6 nM
AAGCUUGAUCCUCGUGUAUACAUGAGGAUCACCCAUGUGACGCAGGAUAUAGGCGUGUUAGUAGCCUAGAAGGGCGAGCAGCGA |  |  | 128 nM | 73.5 nM
AAGGAAACCACAGGAUAUGGCUAGCAUAGCUAGCCAGAAGGGUGGUCGAAACCAUGUAAAUACAUGAGGAUCACCCAUGUGUCC | 189 nM | 271 nM |  | 
AAGGAACAUGAGGAUCACCCAUGUGAGGAUAUGUGAGAAGGAUUUGAGAAGGAGAGGGACAGAAGGCACUAGGA |  |  | 46.9 nM | 41.8 nM
AAGGAGUCAGGAUAUGCUGCUCGUCACUUGCGUGAUGAGUAGCAGAAGGGACAUGAGGAUCACCCAUGUAAAGA |  |  | 51.2 nM | 61.4 nM
AAGGCCUAUUCCAGGACUAUCGUACUAGAAGGGUGACCUGACAUGAGGAUCACCCAUGUACGGGCACAGGAUAUAGAUGAAAGG | 50.1 nM | 11.3 nM |  | 
AAGGGUUGUGAGGAUAUGGCUUACCAAUUGGUACCAGAAGGCGCUACAUGAGGAUCACCCAUGUGGGUCGUCCC |  |  | 51.8 nM | 82.9 nM
AAGGUAUACUGAGGAUAUCCGUGGGUAUAUGGGUCUAGGAACAUGAGGAUCACCCAUGUUCCCUAGGAGAAGGCAGGACAUUAA |  |  | 25 nM | 33.6 nM
AAGGUGAGUCAAGGAUAUCCGGGCUGAAUGCCAGGAGAAGGUGACAUGAGGAUCACCCAUGUCUCUCCGAGCAUGGUAUUCUCA |  |  | 148 nM | 138 nM
AAGUAGAACGUAGGAUAUCAAUGAGGAUCACCCUGAGAAGGACGUGAGGACAUGAGGAUCACCCAUGUGGAUCACCCAUGUCAU |  |  | 157 nM | 132 nM
AAGUCAGCAGGAUAUGCGAUGGUGGGCUAGGUAGCUUGCCCACAUGAGGAUCACCCAUGUAGAAGGGCUGGCUA |  |  | 72 nM | 48.7 nM
AAGUCGAGCGUGAGGAUAUCGUCCGGACGACCGAACGAGAAGGCACAUGAGGAUCACCCAUGUGAUUCAGCUCA |  |  | 19 nM | 70.5 nM
AAGUCGUGAGGAUAUACAUGCAUAUACAUUUAUGUAAAACUACAUGAGGAUCACCCAUGUAGAAGGCACGAAUA |  |  | 17.6 nM | 16.1 nM
AAGUCUGGAUGAGGAUAUCAGCUGUAACUGGCGUCGACAUGAGGAUCACCCAUGUUGCUAUAGGGUGAGAAGGCAUUUGGGCAA | 43.1 nM | 28.8 nM |  | 
